Test results reported in ChEMBL document CHEMBL1127811, “Inhibitors of cholesterol biosynthesis. 2. Hypocholesterolemic and antioxidant activities of benzopyran and tetrahydronaphthalene analogues of the tocotrienols” (J Med Chem, 1994).
pIC50: −log10 of the molar value.

How the values were obtained:
HepG2 = assay: In vitro inhibition of cholesterol biosynthesis in Hep G2 cells; format: functional, Homo sapiens; set-up: concentration or dose not given beside the values
In short: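 HepG2 human hepatoma cells incubated 4 h with compound at 10 μM, DMSO vehicle controls. Mean % inhibition vs controls, SD ≤ ±10%, n ≥ 8.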

Gallus gallus [1] = organism: Gallus gallus; assay: (§1) Hypocholesterolemic activity in 6-week old male mormocholesterolemic chickens using experiment 4; format: functional
In short: (§2)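 Male chickens, 6 weeks old. Test compound mixed at 50 ppm into a corn-soybean control diet; controls get the diet alone. After the feeding period, birds are fasted 36 h and refed 48 h before sacrifice. Serum total, LDL and HDL cholesterol (mg/100 mL) and triglycerides measured; expressed as mean ± SD and percent of control, n = 6–12 per group.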

Gallus gallus [2] = organism: Gallus gallus; assay: as §1; format: functional; remark: listed apart in the source
In short: (§3)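 Six-week-old male chickens fed corn-soybean control diet with test compound at 50 ppm. Birds fasted 36 h, then refed 48 h before sacrifice. Serum total, LDL and HDL cholesterol and triglycerides measured (mg/100 mL), HDL/total ratio computed. Means ± SD, n = 6–12 per group, also as % of control. Significance p < 0.01 within each study.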

Gallus gallus [3] = organism: Gallus gallus; assay: Ratio of HDL/total cholesterol value; format: functional; in short: as §3
[4] = biological target: T1, 3-hydroxy-3-methylglutaryl-coenzyme A reductase (Homo sapiens) (UniProt P04035); assay: In vitro suppression of HMG-CoA reductase (HMGR) in Hep G2 cells; format: cell-based; set-up: concentration or dose not given beside the values; settings: HepG2, concentration not given here
T1 sequence (whole entry): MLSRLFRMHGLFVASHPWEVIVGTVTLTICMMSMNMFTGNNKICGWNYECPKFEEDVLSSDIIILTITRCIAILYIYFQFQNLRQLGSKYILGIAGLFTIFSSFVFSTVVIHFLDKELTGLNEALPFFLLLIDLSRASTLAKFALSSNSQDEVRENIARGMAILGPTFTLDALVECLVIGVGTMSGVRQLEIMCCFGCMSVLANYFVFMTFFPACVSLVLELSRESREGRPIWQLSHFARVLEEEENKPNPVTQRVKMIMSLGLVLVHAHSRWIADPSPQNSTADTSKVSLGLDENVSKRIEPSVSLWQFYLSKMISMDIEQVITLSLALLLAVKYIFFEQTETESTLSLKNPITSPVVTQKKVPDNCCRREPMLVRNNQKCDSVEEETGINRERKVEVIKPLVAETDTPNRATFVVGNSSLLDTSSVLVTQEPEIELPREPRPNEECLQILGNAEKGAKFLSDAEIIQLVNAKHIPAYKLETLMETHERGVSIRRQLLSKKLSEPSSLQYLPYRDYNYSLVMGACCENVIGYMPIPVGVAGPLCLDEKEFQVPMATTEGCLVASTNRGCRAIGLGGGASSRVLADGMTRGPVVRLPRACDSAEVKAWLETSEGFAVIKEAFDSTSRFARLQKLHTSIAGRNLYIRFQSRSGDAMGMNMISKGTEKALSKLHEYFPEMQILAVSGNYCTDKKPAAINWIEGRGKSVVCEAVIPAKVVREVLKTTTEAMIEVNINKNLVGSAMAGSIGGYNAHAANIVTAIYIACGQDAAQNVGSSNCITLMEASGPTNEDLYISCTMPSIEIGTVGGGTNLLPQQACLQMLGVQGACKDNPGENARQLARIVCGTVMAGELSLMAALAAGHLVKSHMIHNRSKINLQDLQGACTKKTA
In short: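 HepG2 cells treated 4 h with compound at 10 μM, DMSO vehicle controls. HMG-CoA reductase activity assayed in microsomal fraction isolated at end of incubation. Mean % suppression vs controls, SD ≤ ±10%, n ≥ 8.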

[5] = LDL oxidation assay as spectrophotometric determination of TBARS; format: functional
In short: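 LDL (0.5 mg/mL protein stock) in saline/20 mM HEPES with drug in ethanol, oxidised by CuSO4 (4 × 10⁻⁴ M stock), 37 °C, 5 h, in duplicate. Stopped with EDTA; TCA/TBA added, boiled 30 min, A535 read. Malonaldehyde equivalents from tetramethoxypropane standard curve. IC50 = concentration inhibiting 50% TBARS vs ethanol controls.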

[6] = Compound oxidation potential using cyclic voltametry; format: ADME
Gallus gallus [7] = organism: Gallus gallus; assay: (§4) Hypocholesterolemic activity in 6-week old male mormocholesterolemic chickens using experiment 3; format: functional; in short: as §2
Gallus gallus [8] = organism: Gallus gallus; assay: as §4; format: functional; in short: as §3; remark: listed apart in the source
Gallus gallus [9] = organism: Gallus gallus; assay: Hypocholesterolemic activity in 6-week old male mormocholesterolemic chickens using experiment 2; format: functional; in short: as §3

Compound	Inhibition (HepG2) [%]	pIC50 [5]	Potential [6]	further results
CC(C)=CCC/C(C)=C/CC/C(C)=C/CC/C(C)=C/CCC1(C)CCc2cc(O)c(C)c(C)c2O1 (configuration not stated)	0			
CC(=O)Oc1cc2c(c(C)c1C)OC(CC/C=C(\C)CC/C=C(\C)CCC=C(C)C)CC2 (configuration not stated)				LDL cholesterol (Gallus gallus [1]): 44 mg 100ml-1; HDL cholesterol (Gallus gallus [2]): 87 mg 100ml-1; Total cholesterol (Gallus gallus [2]): 139 mg 100ml-1; Triglycerides (Gallus gallus [2]): 67 mg 100ml-1; Ratio (Gallus gallus [3]): 0.63
CC(C)=CCC/C(C)=C/CC/C(C)=C/CCC1(C)CCc2cc(O)c(F)cc2O1 (configuration not stated)	60	5.52	1.21	inhibition [4]: 33%
CC(C)=CCC/C(C)=C/CC/C(C)=C/CCc1oc2c(C)c(C)c(O)cc2c(=O)c1O	61		1.2	
CC(C)=CCC/C(C)=C/CC/C(C)=C/CCC1(C)C=Cc2cc(O)c(C)c(C)c2O1 (configuration not stated)	69		0.92	
CC(C)=CCC/C(C)=C/CC/C(C)=C/CCC1(C)CCc2ccc(O)c(O)c2O1 (configuration not stated)	27		1.26	
CC(C)=CCC/C(C)=C/CC/C(C)=C/CCC1(C)CCc2cc(O)cc(Br)c2O1 (configuration not stated)	62			LDL cholesterol (Gallus gallus [7]): 45 mg 100ml-1; HDL cholesterol (Gallus gallus [8]): 93 mg 100ml-1; Total cholesterol (Gallus gallus [8]): 139 mg 100ml-1; Triglycerides (Gallus gallus [8]): 87 mg 100ml-1; Ratio (Gallus gallus [3]): 0.67
CC(C)=CCC/C(C)=C/CCC1(C)CCc2cc(O)ccc2O1 (configuration not stated)	48	5.70		LDL cholesterol (Gallus gallus [1]): 33 mg 100ml-1; HDL cholesterol (Gallus gallus [2]): 93 mg 100ml-1; Total cholesterol (Gallus gallus [2]): 130 mg 100ml-1; Triglycerides (Gallus gallus [2]): 73 mg 100ml-1; inhibition [4]: 52%; Ratio (Gallus gallus [3]): 0.72
CC(C)=CCC/C(C)=C/CC/C(C)=C/CCC1(C)CCc2c(C)c(O)cc(C)c2O1 (configuration not stated)	43	5.15	1.05	inhibition [4]: 21%
CCCCC/C=C\C/C=C\CCCCCCCC1(C)CCc2cc(O)c(C)c(C)c2O1 (configuration not stated)	18			
CC(C)=CCC/C(C)=C/CCC1(C)CCc2c(O)cc(N3CCCC3)cc2O1 (configuration not stated)	54	5.40		
CC(C)=CCC/C(C)=C/CC/C(C)=C/CCC1CCc2cc(O)ccc2C1 (configuration not stated)	40			LDL cholesterol (Gallus gallus [7]): 57 mg 100ml-1; HDL cholesterol (Gallus gallus [8]): 94 mg 100ml-1; Total cholesterol (Gallus gallus [8]): 152 mg 100ml-1; Triglycerides (Gallus gallus [8]): 76 mg 100ml-1; Ratio (Gallus gallus [3]): 0.62
CC(C)=CCC/C(C)=C/CC/C=C/CCC1(C)CCc2cc(O)c(C)c(C)c2O1 (configuration not stated)	68			
CC(C)=CCC/C(C)=C/CC/C(C)=C/CCC1(C)CCc2cccc(O)c2O1 (configuration not stated)	46		1.24	
CC(C)=CCC/C(C)=C/CC/C(C)=C/CCC1(C)CCc2ccc(O)cc2O1 (configuration not stated)	58	< 5.00	1.44	
CC(C)=CCC/C(C)=C\CCC1(C)CCc2cc(O)ccc2O1 (configuration not stated)	55	5.70		LDL cholesterol (Gallus gallus [1]): 39 mg 100ml-1; HDL cholesterol (Gallus gallus [2]): 94 mg 100ml-1; Total cholesterol (Gallus gallus [2]): 142 mg 100ml-1; Triglycerides (Gallus gallus [2]): 67 mg 100ml-1; inhibition [4]: 39%; Ratio (Gallus gallus [3]): 0.66
CCCCC/C=C\C/C=C\C/C=C\CCCCC1(C)CCc2cc(O)c(C)c(C)c2O1 (configuration not stated)	22			
CC(C)=CCC/C(C)=C/CC/C(C)=C/CCC1(C)CCc2cc(C)c(C)cc2O1 (configuration not stated)	33			

Compound	Inhibition (HepG2) [%]	pIC50 [5]	Potential [6]	further results
CCCCC/C=C/C/C=C/CCCCCCCC1(C)CCc2cc(O)c(C)c(C)c2O1 (configuration not stated)	17			
CC(C)=CCC/C(C)=C/CC/C(C)=C/CCC1(C)CCc2cc(O)cc(C#N)c2O1 (configuration not stated)	63			LDL cholesterol (Gallus gallus [7]): 54 mg 100ml-1; HDL cholesterol (Gallus gallus [8]): 94 mg 100ml-1; Total cholesterol (Gallus gallus [8]): 151 mg 100ml-1; Triglycerides (Gallus gallus [8]): 83 mg 100ml-1; Ratio (Gallus gallus [3]): 0.62
CC(C)=CCC/C(C)=C/CC/C(C)=C/CCc1cc(=O)c2cc(O)c(C)c(C)c2o1	71			
COc1cc2c(c(C)c1C)OC(C)(CC/C=C(\C)CC/C=C(\C)CCC=C(C)C)CC2 (configuration not stated)	0			
CC(C)=CCC/C(C)=C/CC/C(C)=C/CCC1(C)CC(O)c2cc(O)c(C)c(C)c2O1 (configuration not stated)	56		0.96	
CC(C)=CCC/C(C)=C/CC/C(C)=C/CCC1(C)CCc2cc(O)c(C(C)(C)C)cc2O1 (configuration not stated)	38	5.00		
CCCCCCCC/C=C/CCCCCCCC1(C)CCc2cc(O)c(C)c(C)c2O1 (configuration not stated)	10			
CC(C)=CCC/C(C)=C/CC/C=C\CCC1(C)CCc2cc(O)c(C)c(C)c2O1 (configuration not stated)	81			inhibition [4]: 45%
CC(C)=CCC/C(C)=C/CC/C(C)=C/CCC1Oc2c(cc(O)c(C)c2C)C(=O)/C1=N\O (configuration not stated)	84			
CC(C)=CCCC1(C)CCc2cc(O)ccc2O1 (configuration not stated)	35	5.70	1.2	LDL cholesterol (Gallus gallus [1]): 32 mg 100ml-1; HDL cholesterol (Gallus gallus [2]): 93 mg 100ml-1; Total cholesterol (Gallus gallus [2]): 131 mg 100ml-1; Triglycerides (Gallus gallus [2]): 73 mg 100ml-1; Ratio (Gallus gallus [3]): 0.71
CC(C)=CCC/C(C)=C/CC/C(C)=C/CCC1(C)CCc2cc(O)ccc2O1 (configuration not stated)	62	6.22	1.05	Triglycerides (Gallus gallus [9]): 80 mg 100ml-1; inhibition [4]: 53%; Ratio (Gallus gallus [3]): 0.61
C/C(=C\CCC1(C)CCc2cc(O)c(F)cc2O1)CO (configuration not stated)	15	< 5.00		
CC(C)=CCC/C(C)=C/CC/C(C)=C/CCC1(C)CCc2c(cc(C)c(O)c2C)O1 (configuration not stated)	42	< 5.00	1.06	inhibition [4]: 40%
CC(C)=CCC/C(C)=C/CCC#CCCC1(C)CCc2cc(O)c(C)c(C)c2O1 (configuration not stated)	81			inhibition [4]: 46%
CC(C)=CCC/C(C)=C/CC/C(C)=C/CCC1(C)CCc2cc(F)ccc2O1 (configuration not stated)	35			
CC(C)=CCC/C(C)=C/CC/C(C)=C/CCC1(C)CCc2c(O)cccc2O1 (configuration not stated)	62		1.27	
CCCCCCCCCCCCCC1(C)CCc2cc(O)c(C)c(C)c2O1 (configuration not stated)	16			
